Among the data in ChEMBL document CHEMBL1921699, “Cucurbitane glucosides from the root of Machilus yaoshansis” (J Nat Prod, 2011) are IC50 and Activity values, retold here.

The target in assay [1] is T1, Tyrosine-protein phosphatase non-receptor type 1 (Homo sapiens, UniProt P18031).
T1 sequence (P18031 whole entry): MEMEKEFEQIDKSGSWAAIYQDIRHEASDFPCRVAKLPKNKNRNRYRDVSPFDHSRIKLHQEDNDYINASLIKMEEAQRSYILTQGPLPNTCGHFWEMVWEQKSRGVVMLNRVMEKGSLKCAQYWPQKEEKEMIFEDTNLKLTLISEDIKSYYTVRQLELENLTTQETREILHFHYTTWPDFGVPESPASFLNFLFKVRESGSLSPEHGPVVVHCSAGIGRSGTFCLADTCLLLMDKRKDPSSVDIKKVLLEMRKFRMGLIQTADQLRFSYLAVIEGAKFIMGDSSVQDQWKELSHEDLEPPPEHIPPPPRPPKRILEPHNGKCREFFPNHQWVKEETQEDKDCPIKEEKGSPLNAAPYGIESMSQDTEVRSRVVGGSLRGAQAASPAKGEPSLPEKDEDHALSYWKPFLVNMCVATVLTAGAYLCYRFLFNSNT
The assay is described as follows: Inhibition of GST-tagged human recombinant PTP1B assessed as dephosphorylation of para-nitrophenyl phosphate after 10 mins by spectrophotometric analysis.

Assay [2] concerns Bel-7402. The assay is described as follows: Cytotoxicity against human Bel7402 cells after 96 hrs by MTT assay. Format: functional, cell-based. Conditions: Bel-7402, 96 h. Summed up: (§1)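 Tested on a human tumour panel of A2780 (ovary), HCT-8 (colon), Bel-7402 (hepatoma), BGC-823 (stomach) and A549 (lung) lines. Camptothecin was the positive control.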
In general terms: Tetrazolium assays rely on reduction of a dye to a coloured formazan, in cell work by metabolically active cells.

Assay [3] deals with Peritoneal macrophage cell. The assay is described as follows: (§2) Antiinflammatory activity in C57BL6J mouse peritoneal macrophages assessed as inhibition of LPS-stimulated TNFalpha secretion at 10 uM after 24 hrs by MTT assay. Format: functional, cell-based.
For assay [4], the system named is A549. The assay is described as follows: Cytotoxicity against human A549 cells after 96 hrs by MTT assay. Conditions: A549, 96 h. Format: functional, cell-based. The method in brief:
as §1

The nature of assay [5]: Cytotoxicity against human […] cells after 96 hrs by MTT assay. Format: functional, cell-based. Summed up: as §1
The subject of assay [6] is HCT-8. The assay is described as follows: Cytotoxicity against human HCT8 cells after 96 hrs by MTT assay. It counts as functional, cell-based. Conditions: HCT-8, 96 h. Summed up:
as §1

Assay [7] deals with A2780. The assay is described as follows: Cytotoxicity against human A2780 cells after 96 hrs by MTT assay. Format: functional, cell-based. Conditions: A2780, 96 h. Summed up:
as §1

Assay [8] can be described thus: as §2. Conditions: Peritoneal macrophage cell. It counts as functional, cell-based.

The source made the active and inactive calls. The calls are words filed in the database; no cut-off is given here.

Broadly, the IC50 is the concentration that inhibits the measured activity by half. `CC1(C)C[C@]2(O)O[C@@H]3C[C@@]4(C)[C@@H]5CC=C6[C@@H](C=C(O[C@@H]7O[C@H](CO)[C@@H](O)[C@H](O)[C@H]7O)C(=O)C6(C)C)[C@]5(C)C(=O)C[C@]4(C)[C@H]3[C@@](C)(O)[C@]2(O)O1`: the half-maximal inhibitory concentration (IC50) is 8.63 µM in assay [1]; above 10 µM in assay [2]; above 10 µM in assay [4]; above 10 µM in assay [5]; above 10 µM in assay [6]; above 10 µM in assay [7]. Further, in assay [3], the result was inactive.
In the case of `CC(=O)C1=CC[C@@]2(C)[C@@H]3CC=C4[C@@H](C=C(O[C@@H]5O[C@H](CO)[C@@H](O)[C@H](O)[C@H]5O)C(=O)C4(C)C)[C@]3(C)C(=O)C[C@]12C`, the half-maximal inhibitory concentration (IC50) in assay [2], in assay [4], in assay [5], in assay [6] and in assay [7] was above 10 µM throughout. The outcome in assay [3] was inactive.
As to `CC(=O)OC(C)(C)/C=C/C(=O)[C@](C)(O)[C@H]1[C@H](O)C[C@@]2(C)[C@@H]3CC=C4[C@@H](C=C(O[C@@H]5O[C@H](CO)[C@@H](O)[C@H](O)[C@H]5O)C(=O)C4(C)C)[C@]3(C)C(=O)C[C@]12C`, the IC50 was above 10 µM in assay [2]; 3.2 µM in assay [4]; 4.98 µM in assay [5]; above 10 µM in assay [6]; above 10 µM in assay [7]. Also, in assay [3], the outcome was inactive.
For `CC(=O)[C@H]1[C@H](O)C[C@@]2(C)[C@@H]3CC=C4[C@@H](C=C(O[C@@H]5O[C@H](CO)[C@@H](O)[C@H](O)[C@H]5O)C(=O)C4(C)C)[C@]3(C)C(=O)C[C@]12C` [KHEKADAENGOSIDE K], the concentration for half-maximal inhibition (IC50) in assay [2], in assay [4], in assay [5], in assay [6] and in assay [7] was above 10 µM each time. For the same molecule, the result in assay [3] was inactive.
`CO[C@@H](CC(=O)[C@](C)(O)[C@H]1[C@H](O)C[C@@]2(C)[C@@H]3CC=C4[C@@H](C=C(O)C(=O)C4(C)C)[C@]3(C)C(=O)C[C@]12C)C(C)(C)O`: the half-maximal inhibitory concentration (IC50) in assay [2], in assay [8], in assay [4], in assay [5], in assay [6] and in assay [7] was above 10 µM throughout.
In the case of `CC1(C)C(=O)C(O)=C[C@@H]2C1=CC[C@@H]1[C@@]2(C)C(=O)C[C@]2(C)[C@@H]([C@@](C)(O)C(=O)C[C@@H](O)C(C)(C)O)[C@H](O)C[C@@]12C`, the half-inhibitory concentration (IC50) in assay [2], in assay [4], in assay [5], in assay [6] and in assay [7] was above 10 µM each time. In addition, in assay [3], the outcome was inactive.
Turning to `CC1(C)C(=O)C(O[C@@H]2O[C@H](CO)[C@@H](O)[C@H](O)[C@H]2O)=C[C@@H]2C1=CC[C@@H]1[C@@]2(C)C(=O)C[C@]2(C)[C@@H]([C@@](C)(O)C(=O)C[C@H](O)C(C)(C)O)[C@H](O)C[C@@]12C`, the concentration for half-maximal inhibition (IC50) in assay [2], in assay [4], in assay [5], in assay [6] and in assay [7] was above 10 µM in each case. Further, the outcome in assay [3] was inactive.
On to `CO[C@@H](CC(=O)[C@](C)(O)[C@H]1[C@H](O)C[C@@]2(C)[C@@H]3CC=C4[C@@H](C=C(O[C@@H]5O[C@H](CO)[C@@H](O)[C@H](O)[C@H]5O)C(=O)C4(C)C)[C@]3(C)C(=O)C[C@]12C)C(C)(C)O`, for which the IC50 in assay [2], in assay [4], in assay [5], in assay [6] and in assay [7] was above 10 µM each time. The result in assay [3] was inactive.
Turning to `CC1(C)C(=O)C(O[C@@H]2O[C@H](CO)[C@@H](O)[C@H](O)[C@H]2O)=C[C@@H]2C1=CC[C@@H]1[C@@]2(C)C(=O)C[C@]2(C)[C@@H]([C@@]3(C)OC=CC3=O)[C@H](O)C[C@@]12C`, the IC50 in assay [2], in assay [4], in assay [5], in assay [6] and in assay [7] was above 10 µM each time. In addition, the result in assay [3] was inactive.
Turning to `CC1(C)C(=O)C(O[C@@H]2O[C@H](CO)[C@@H](O)[C@H](O)[C@H]2O)=C[C@@H]2C1=CC[C@@H]1[C@@]2(C)C(=O)C[C@]2(C)[C@@H]3[C@@H](C[C@@]12C)O[C@H](C(C)(C)O)CC(=O)[C@]3(C)O`, the IC50 in assay [1] is 2.81 µM; in assay [2], above 10 µM; in assay [4] it was above 10 µM; in assay [5], above 10 µM; in assay [6], above 10 µM; in assay [7], above 10 µM. Further, in assay [3], the outcome was inactive.
`CC1(C)C(=O)C(O[C@@H]2O[C@H](CO)[C@@H](O)[C@H](O)[C@H]2O)=C[C@@H]2C1=CC[C@@H]1[C@@]2(C)C(=O)C[C@]2(C)[C@@H]([C@@](C)(O)C(=O)C[C@@H](O)C(C)(C)O)[C@H](O)C[C@@]12C`: the IC50 in assay [2], in assay [4], in assay [5], in assay [6] and in assay [7] was above 10 µM throughout. For the same molecule, the result in assay [3] was inactive.
For `CC1(C)C(=O)C(O[C@@H]2O[C@H](CO)[C@@H](O)[C@H](O)[C@H]2O)=C[C@@H]2C1=CC[C@@H]1[C@@]2(C)C(=O)C[C@]2(C)[C@@H]([C@@](C)(O)C(=O)C[C@H]3NC(=O)OC3(C)C)[C@H](O)C[C@@]12C`, the 50% inhibitory concentration (IC50) in assay [1] is 4.26 µM; in assay [2] it was above 10 µM; in assay [4], above 10 µM; in assay [5] it was above 10 µM; in assay [6], above 10 µM; in assay [7] it was above 10 µM. The outcome in assay [3] was inactive.
As to `C[C@H]1[C@H]2[C@@H](C[C@@]3(C)[C@@H]4CC=C5[C@@H](C=C(O[C@@H]6O[C@H](CO)[C@@H](O)[C@H](O)[C@H]6O)C(=O)C5(C)C)[C@]4(C)C(=O)C[C@]23C)O[C@@]2(O)CC(C)(C)O[C@@]12O`, the IC50 in assay [2], in assay [4], in assay [5], in assay [6] and in assay [7] was above 10 µM in each case. For the same molecule, the result in assay [3] was inactive.
In the case of `CC(C)(O)/C=C/C(=O)[C@](C)(O)[C@H]1[C@H](O)C[C@@]2(C)[C@@H]3CC=C4[C@@H](C=C(O[C@@H]5O[C@H](CO)[C@@H](O)[C@H](O)[C@H]5O)C(=O)C4(C)C)[C@]3(C)C(=O)C[C@]12C`, the IC50 in assay [2], in assay [4], in assay [5], in assay [6] and in assay [7] was above 10 µM in each case. In addition, the outcome in assay [3] was inactive.
As to `CC1(C)C(=O)C(O)=C[C@@H]2C1=CC[C@@H]1[C@@]2(C)C(=O)C[C@]2(C)[C@@H]([C@@](C)(O)C(=O)C[C@H](O)C(C)(C)O)[C@H](O)C[C@@]12C`, the IC50 in assay [2], in assay [8], in assay [4], in assay [5], in assay [6] and in assay [7] was above 10 µM throughout.
Turning to `CC[C@@]1(O)C(=O)OCc2c1cc1n(c2=O)Cc2cc3ccccc3nc2-1` [CAMPTOTHECIN], the IC50 in assay [2], in assay [4], in assay [5], in assay [6] and in assay [7] was 0.26 µM throughout.
